Laboratory results: ChEMBL document CHEMBL4024713, “Novel aryl piperazines for alleviation of 'andropause' associated prostatic disorders and depression” (Eur J Med Chem, 2017)
pEC50: −log10 of the molar value. The source made the active and inactive calls. The calls are words filed in the database; no cut-off is given here.

Assays:
[1] = Half life in Sprague-Dawley rat serum at 10 mg/kg, po administered as single dose by LC-MS/MS analysis; type: ADME, organism-based
Method in brief: (§1)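 Male Sprague Dawley rats (250 ± 25 g), fasted overnight (12-16 h), n = 3 per time point; single 10 mg/kg dose orally by feeding needle, or iv from DMSO solution. Serum, prostate and hypothalamus collected up to 48 h post oral dose; hypothalamus from three rats pooled. LC-MS/MS (MRM, phenacetin internal standard), linear 5-400 ng/mL; noncompartmental and compartmental analysis.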

[2] = system: Hypothalamus; assay: Clearance in Sprague-Dawley rat hypothalamus at 10 mg/kg, po administered as single dose by LC-MS/MS analysis; type: ADME, organism-based; conditions: in vivo; method in brief: as §1
[3] = AUClast in Sprague-Dawley rat serum at 10 mg/kg, po administered as single dose by LC-MS/MS analysis; type: ADME, organism-based; set-up: dose 10 mg/kg, route oral, time 0 - last; method in brief: as §1
[4] = Cmax in Sprague-Dawley rat serum at 10 mg/kg, po administered as single dose by LC-MS/MS analysis; type: ADME, organism-based; set-up: dose 10 mg/kg, route oral; method in brief: as §1
[5] = Clearance in Sprague-Dawley rat serum at 10 mg/kg, po administered as single dose by LC-MS/MS analysis; type: ADME, organism-based; method in brief: as §1
[6] = AUClast in Sprague-Dawley rat prostate at 10 mg/kg, po administered as single dose by LC-MS/MS analysis; type: ADME, organism-based, Prostate gland; conditions: in vivo; method in brief: as §1
[7] = system: Hypothalamus; assay: AUClast in Sprague-Dawley rat hypothalamus at 10 mg/kg, po administered as single dose by LC-MS/MS analysis; type: ADME, organism-based; conditions: in vivo; method in brief: as §1
[8] = system: Rattus norvegicus; assay: Toxicity in citral-induced prostatic hyperplasia Sprague-Dawley rat model assessed as effect on epididymis weight at 10 mg/kg, po administered once daily coadministered with citral for 21 days measured 24 hrs last post dose; type: organism-based; conditions: in vivo
[9] = Ratio of drug level in hypothalamus to serum in Sprague-Dawley rat at 10 mg/kg, po administered as single dose by LC-MS/MS analysis; type: ADME, organism-based; method in brief: as §1
[10] = Cmax in Sprague-Dawley rat prostate at 10 mg/kg, po administered as single dose by LC-MS/MS analysis; type: ADME, organism-based, Prostate gland; set-up: dose 10 mg/kg, route oral; method in brief: as §1
[11] = system: Hypothalamus; assay: Volume of distribution at steady state in Sprague-Dawley rat hypothalamus at 10 mg/kg, po administered as single dose by LC-MS/MS analysis; type: ADME, organism-based; conditions: in vivo; method in brief: as §1
[12] = Tmax in Sprague-Dawley rat serum at 10 mg/kg, po administered as single dose by LC-MS/MS analysis; type: ADME, organism-based; method in brief: as §1
[13] = Clearance in Sprague-Dawley rat prostate at 10 mg/kg, po administered as single dose by LC-MS/MS analysis; type: ADME, organism-based, Prostate gland; conditions: in vivo; method in brief: as §1
[14] = AUClast in Sprague-Dawley rat serum at 10 mg/kg, iv administered as single dose by LC-MS/MS analysis; type: ADME, organism-based; set-up: dose 10 mg/kg, route intravenous, time 0 - last; method in brief: as §1
[15] = system: Rattus norvegicus; assay: Toxicity in citral-induced prostatic hyperplasia Sprague-Dawley rat model assessed as effect on seminal vesicle weight at 10 mg/kg, po administered once daily coadministered with citral for 21 days measured 24 hrs last post dose; type: organism-based; conditions: in vivo
[16] = system: DU-145; assay: Cytotoxicity against human DU145 cells after 24 hrs by MTT assay; type: functional, cell-based; conditions: DU-145, 24 h
[17] = Half life in Sprague-Dawley rat hypothalamus at 10 mg/kg, po administered as single dose by LC-MS/MS analysis; type: ADME, organism-based; method in brief: as §1
[18] = system: Mus musculus; assay: Toxicity in Swiss albino mouse assessed as latency time to fall at 20 mg/kg, po measured at 1 hr interval for 4 hrs by rotarod test; type: organism-based; conditions: in vivo
Method in brief: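 Mice trained on the rotarod (5 to 10 rpm), 2 min trials, 3 per day for two days. On day 3, tested before oral dosing and at 1, 2, 3 and 4 h after, recording latency to fall.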

[19] = system: Rattus norvegicus; assay: Anti-androgenic activity in citral-induced prostatic hyperplasia Sprague-Dawley rat model assessed increase in distinction between stromal and acinar compartments at 10 mg/kg, po administered once daily coadministered with citral for 21 days measured 24 hrs last post dose by hematoxyline and eosin stainig based light microscopic analysis; type: functional, organism-based
Method in brief: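 Adult male Sprague-Dawley rats (250-280 g, n = 5), citral 100 mg/kg orally once daily for 28 days. From day 8, compound or flutamide at 10 mg/kg orally once daily for the remaining 21 days. Prostate weight is expressed relative to the citral group (100%). Prostates fixed in 10% formalin; 5 μ sections stained with H&E, examined by light microscopy.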

[20] = system: Serum; assay: Volume of distribution at steady state in Sprague-Dawley rat serum at 10 mg/kg, po administered as single dose by LC-MS/MS analysis; type: ADME, organism-based; conditions: in vivo; method in brief: as §1
[21] = Tmax in Sprague-Dawley rat prostate at 10 mg/kg, po administered as single dose by LC-MS/MS analysis; type: ADME, organism-based, Prostate gland; method in brief: as §1
[22] = system: PC-3; assay: Cytotoxicity against human PC3 cells after 24 hrs by MTT assay; type: functional, cell-based; conditions: PC-3, 24 h
[23] = Half life in Sprague-Dawley rat serum at 10 mg/kg, iv administered as single dose by LC-MS/MS analysis; type: ADME, organism-based; method in brief: as §1
[24] = Cmax in Sprague-Dawley rat serum at 10 mg/kg, iv administered as single dose by LC-MS/MS analysis; type: ADME, organism-based; set-up: dose 10 mg/kg, route intravenous; method in brief: as §1

## c1ccc(N2CCN(CCCN3CCN(c4ccccn4)CC3)CC2)nc1
[1]
  half-life: 5.4 h
[2]
  CL: 0.8 g/h/kg
[3]
  AUC(0-t): 900 ng·h/mL
[4]
  Cmax: 329 ng/mL
[5]
  CL/F: 65 mL/min/kg
[6]
  AUClast: 10.7 µg·h/g
[7]
  AUClast: 4.2 µg·h/g
[8]
  Activity: Non-Toxic
[9]
  Kp: 4.6
[10]
  Cmax: 572 ng/g
[11]
  Vdss: 6.6 g/kg
[12]
  Tmax: 1 h
[13]
  CL: 0.3 g/h/kg
[14]
  AUC(0-t): 2500 ng·h/mL
[15]
  Activity: Non-Toxic
[16]
  pEC50: < 4.10
[17]
  half-life: 129 h
[18]
  Time: 120 s
[19]
  Activity: Active
[20]
  Vdss: 23.7 L/kg
[21]
  Tmax: 4 h
[22]
  pEC50: < 4.10
[23]
  half-life: 5.2 h
[24]
  Cmax: 520 ng/mL
